What was measured:
[1] = system: i.c. HIFko tumor derived cell suspension; assay: ex vivo binding of individual phage to tumor-derived cell suspension; type: cell-based, mouse; conditions: cell suspension from tumor containing brain relative to normal brain
[2] = system: intracranial U87MG human glioma; assay: in vivo homing of fluorescein-conjugated peptide, i.c. U87MG glioma; parameters: species or system mouse; conditions: fluorescein-conjugated peptide i.v., 60 min
Method in brief: (§1)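 Athymic female Balb/c nu-nu mice (4–6 wk) with intracranial tumors, used 10–21 days after inoculation. Fluorescein-labelled peptide (100 µM, 100 µl/animal) was injected into the tail vein and circulated 60 min. Mice were perfused through the […] and tumors excised. Frozen sections (5–10 µm) were stained with rabbit anti-FITC, anti-PECAM-1 for vessels and DAPI, then examined by fluorescence microscopy.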

[3] = system: tumors derived from VEGF-expressing HIFko cells; assay: in vivo homing of fluorescein-conjugated peptide, VEGF-expressing HIFko tumors; parameters: species or system mouse; conditions: fluorescein-conjugated peptide i.v., 60 min; i.c. tumors
Method in brief: as §1

[4] = system: orthotopic MDA-MB-231 human breast cancer xenografts; assay: in vivo homing of fluorescein-conjugated peptide, MDA-MB-231 xenografts; parameters: species or system mouse; conditions: fluorescein-conjugated peptide i.v., 60 min
Method in brief: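 Athymic female Balb/c nu-nu mice (4–6 wk) bearing xenografts received fluorescein-labelled peptide intravenously, circulated one hour. Frozen sections (5–10 µm) were stained with rabbit anti-FITC and anti-PECAM-1 antibodies, Alexa-conjugated secondaries and DAPI, then examined under a fluorescence microscope.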

[5] = system: i.c. tumors derived from MDGI expressing U87MG cells; type: in vivo, mouse; conditions: MDGI expressing versus control U87MG tumors; fluorescein-conjugated peptide i.v.
[6] = system: rat BT4C glioma xenografts; assay: in vivo homing of fluorescein-conjugated peptide, BT4C glioma; parameters: species or system mouse; conditions: fluorescein-conjugated peptide i.v., 60 min
Method in brief: as §1

[7] = system: subcutaneous tumors established from the HIFko cells; assay: in vivo homing of fluorescein-conjugated peptide, subcutaneous HIFko tumors; parameters: species or system mouse; conditions: fluorescein-conjugated peptide i.v., 60 min
Method in brief: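 Athymic female Balb/c nu-nu mice (4–6 wk) were grafted subcutaneously on the abdominal side with 5×10^6 HIFko cells. Fluorescein-labelled peptide was given intravenously and circulated one hour. Frozen tissue sections (5–10 µm) were stained with rabbit anti-FITC antibody, Alexa-conjugated secondary antibody and DAPI, then viewed by fluorescence microscopy.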

[8] = system: intracranial HIFko tumors; assay: treatment of intracranial HIFko tumor-bearing mice with targeted Cbl; type: in vivo, mouse
Method in brief: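 Athymic female Balb/c nu-nu mice (4–6 wks) bearing intracranial HIFko tumours were randomised to groups of 4 from day 5 post-implantation. They received i.v. PBS, peptide–drug conjugate (5 mg/kg), or free drug at the same molar amount, every second day. Body weight was monitored, and mice were sacrificed once weight loss exceeded 10%.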

[9] = system: intracranial HIFko tumors; assay: in vivo homing of intravenously injected phage; parameters: species or system mouse; conditions: intravenous injection; compared to control phage; mean of three experiments
Method in brief: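 T7Select415-1 phage displaying the peptide were injected into the tail vein of mice bearing intracranial HIFko tumors and circulated 15 min. Tissues were excised and phage recovered and amplified in E. coli BLT5615. Non-recombinant control phage was injected into a separate mouse, and homing was expressed relative to it. Mean of three experiments, ±SEM.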

## CSESGLGVA [phage 34]
[1]
  brain tumor to normal brain ratio of ex vivo phage binding: about 13

## H-ACGLSGLGVA-NH2 [CooP]
[2]
  homing to intracranial U87MG human glioma: homed
[3]
  homing to tumors derived from VEGF-expressing HIFko cells: did not home
[4]
  homing to MDA-MB-231 human breast cancer xenografts: No CooP peptide was detected
[5]
  effect of MDGI-expression on peptide homing to i.c. U87MG tumors: substantially increased
[6]
  homing to rat BT4C glioma xenografts: homed
[7]
  homing to subcutaneous HIFko tumors: did not home

## NH2-CGLSGLGVAGGMVRRFLVTLRIRRACGPPRVRVK(^εCbl)-CONH2 [CooP-CPP-Cbl]
[8]; 5 mg/kg i.v. every second day from d5
  signs of tumor burden: did not show any signs of tumor burden
[8]; 5 mg/kg i.v. every second day from d5, 4 mice/group
  body weight course: gained weight
[8]; 5 mg/kg i.v. every second day from d5, versus saline and free Cbl
  life span of the animals: prolonged the life span
[8]; 5 mg/kg i.v. every second day, four sections/animal
  size of the primary tumor versus control groups: no difference

## CGLSGLGVA [phage 36]
[9]
  accumulation in other organs (liver, kidney, lung, normal brain): negligible accumulation
[1]
  brain tumor to normal brain ratio of ex vivo phage binding: over 80

— PMC4007056 (Molecular cancer therapeutics, 2014)
